The labels stand for the following.
B1: tRNA (parent)
chain: GUUCCGUUGGCGUAAUGGUAACGCGUCUCCCUCCUAAGGAGAAGACUGCGGGUUCGAGUCCCGUACGGAACG

This sample holds only a part of the variants without activity.

This data set covers variants of B1. Description: yeast fitness relative to wild type (ratio to wild type); higher = fitter; tRNA-Arg(CCU), competitive growth, 37 C, YPD. Put shortly: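 Amplicons of the tRNA-Arg(CCU) gene were sequenced, 100-nucleotide paired-end, from the start population and from each end population of a pooled yeast competition. The competition, in six parallel replicates, lasted 24 hours in YPD at 37°C. Fitness relative to wild type was calculated from changes in genotype frequencies. Genotypes had to have ≥ 100 starting reads, and estimates < 0.5 were set to 0.5.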
Take GUUCCGUUGGCAUAAUGGUAACGCGUCUCCCUCCUAAGCAGAAGACUGCGGGUUCGAGUCCCGUACAGAACG [G12A G39C G67A]: the yeast fitness was ≤ 0.5.

On to GUUCCGUUGGCAUAAUGGUAACGCGUCUCCCUCCUAAGGAGAAUACUGCGGGUUCGAGUCCCGUACGCAACG [G12A G44U G68C], for which the yeast fitness was ≤ 0.5. To GUUCCGUUGGCAUAAUGGUAACGCGUCUCCCUCCUAAGGAGAAAACUGCGGGUUCGAGUCCCGUACGGAACG [G12A G44A] belongs 0.935. In the case of GUUCCGUUGGCAUAAUGGUAACGCGUCUCCCUCCUAAGGAGAACACUGCGGGUUCGAGUCCCGUACGGAACG [G12A G44C], the yeast fitness is 0.727. Take GUUCCGUUGGCAUAAAGGUAACGCGUCUCCCUCCUAAGGGGAAGACUGCGGGUUCGCGUACUGUACGGAACG [G12A U16A A40G A57C C60A C62U]: the yeast fitness is 0.69. For the variant GUUCCGUUGGCAUAAAGGUAACGCGUCUCCCUCCUAAGGAGAAGUCUGCGGGUUCGAGUCCCGUACGGAACG [G12A U16A A45U], the yeast fitness is 0.629.

In the case of GUUCCGUUGGCAUAAUGGUAACGCGUCUCCCUCCUAAGGAGAACACUGCGGGUUCGAGUCCCGUACAGAACG [G12A G44C G67A], the yeast fitness was determined as 0.513. To GUUCCGUUGGCACAGUGGUAACGCGUCUCCCUCCUAAGGAGAAGACUGCGGGUUCGAGUCCCGCACGGAACG [G12A U13C A15G U64C] belongs 0.738. As to GUUCCGUUGGCACAAUGGUAACGCGUCUCCCUCCUAAGGAGUAGACUGCGGGUUCGAGUCCCGUACGGAACG [G12A U13C A42U], the yeast fitness was 0.561. The result for GUUCCGUUGGCAUAACGGUAACGCGUCUCCCUCCUAAGGAGAAGACUGCGGGUUCGAGUCCCGUACGGAACG [G12A U16C] reads 0.981.

Turning to GUUCCGUUGGCAUAAGGGUAACGCGUCUCCCUCCUAAGGAGAAGACUGCGGGUUCGAGUCCCGUACGGAACG [G12A U16G], the yeast fitness stood at 0.815. On to GUUCCGUUGGCACAUUGGUAACGCGUCUCCCUCCUAAGGAGAAGACUGCGGGUUCGAGUCCCGUACGGAACG [G12A U13C A15U], for which the yeast fitness was found to be 0.507. GUUCCGUUGGCAGAAUGGUAACGCGUCUCCCUCCUAAGGAGAAGACUGCGGGUUCGAGUCCCGUACGGCACG [G12A U13G A69C]: the yeast fitness turned out to be 0.598. Turning to GUUCCGUUGGCAUAAUGGUAACGCGUCUCCCUCCUAAAGAGAAGACUGCGGGUUCGAGUCCCGUACGGAACG [G12A G38A], the yeast fitness was determined as 0.728. As to GUUCCGUUGGCAUAAUGGUAACGCGUCUCCCUCCUAAGGAGAAGACUACGGGUUCGAGUCCCGUAUAGAACG [G12A G48A C66U G67A], the yeast fitness is ≤ 0.5.

For GUUCCGUUGGCAUAAUGGUAACGCGUCUCCCUCCUAAGGAGAACACUGGGGGUUCGAGUCCCGUACGGAACG [G12A G44C C49G], the yeast fitness was 0.799. As to GUUCCGUUGGCAUAAUGGCAACGCGUCUCCCUCGUAAGGAGAAGACUGCGGGUUCGAGUCCCGUACGGAACG [G12A U19C C34G], the yeast fitness came out at 0.544. Consider GUUCCGUUGGCAUAAUGGAUACGCGUCUCCCUCCUUAGGAGAAGACUGCGGGUUCGAGUCCCGUACGGAACG [G12A U19A A20U A36U], for which the yeast fitness is ≤ 0.5. In the case of GUUCCGUUGGCAUAAUGGAAACGCGUCUGCCUCCUAAGGAGAUGACUGCGGGUUUGAGUCCCGUACGGAACG [G12A U19A C29G A43U C55U], the yeast fitness is ≤ 0.5.

As to GUUCCGUUGGCAUAAUGGUAACGCGUCUCCCUCCUAAGCAGAAGACUGCGGGUUCGAGUCCCGUAUGGAACG [G12A G39C C66U], the yeast fitness stood at 0.572. In the case of GUUCCGUUGGCAUAAUGGUAACGCAUCUCCCUCCUAAGGAGAAGACUACGGGUUCGAGUCCCGUACGGAACG [G12A G25A G48A], the yeast fitness was 0.66. As for GUUCCGUUGGCAUAAUGGUAACGCGUCUCCCUCCUAACGAGAAGAGUGGGCGUUCGAGUCUCGUACGGAACG [G12A G38C C46G C49G G51C C61U], the yeast fitness is ≤ 0.5. Regarding GUUCCGUUGGCACAAUGGUAACGCGUCUCCCUCCUAAGGAGAACACUGCGGGUUCGAGUCCCGUACGGAACG [G12A U13C G44C], the yeast fitness stood at 0.554. Take GUUCCGUUGGCAUAAUGGUAACACGUCUCCCUCCGGAGGAGAAGAUUGCGGGUUCGUGUCCCGUACGGAACG [G12A G23A U35G A36G C46U A57U]: the yeast fitness was ≤ 0.5. To GUUCCGUUGGCAUAAUGGUAACGCGUCUCCCUCCUAAGGAGAAGACUGCCGGUUCGAGUCCCGCACGGAACG [G12A G50C U64C] belongs 0.692; to GUUCCGUUGGCAUAAUGGUAACGCGUCUCCCUCCUAAGGAGAAGACUGCGGGUUCGAUUCCCGUACGGAGCG [G12A G58U A70G], 0.538. The result for GUUCCGUUGGCAUAAUGGAAACGCGUCUCCCUCCUAAGGAGAAGACUGCGGCUUCGAGUCCCGUACGGAACG [G12A U19A G52C] reads ≤ 0.5; that for GUUCCGUUGGCAUAAUGGUAACGCGUCUCCCUCCUAAGGAGAAGACUGCAGGUUCGAGUCCCGUACGGAACG [G12A G50A], 1.01. For the variant GUUCCGUUGGCAUAAUGGUAACGCGUCUCCCUCCUAAGGACAAGACUGCGGGUUCGAGUGCCGUACGGAUCG [G12A G41C C60G A70U], the yeast fitness was ≤ 0.5. For the variant GUUCCGUUGGCAUAAUGGCAACGCGUCUCCCUCCUAAGGAGUAGACUCCGGGUUUGAGUCCCGUACGGAACG [G12A U19C A42U G48C C55U], the yeast fitness amounted to 0.593. To GUUCCGUUGGCAUAAUGGUAACACGUCUCCCUCCGAAGGAGAAGACUGCGGGUUCGAAUCCCGUACGGAACG [G12A G23A U35G G58A] belongs ≤ 0.5.

As for GUUCCGUUGGCAUAAUGGCAACGCGUCUCCGUCCUAAGGAGAAGACUGCGGGUUCGAGUCCCGUACGGAACG [G12A U19C C31G], the yeast fitness is ≤ 0.5. Regarding GUUCCGUUGGCAUAAUGGUAACGCGUCUCCCUCCUAAGGAGAAGACUGCGGGUUCGAGUCCCGUACGAAACG [G12A G68A], the yeast fitness worked out at 0.771. For the variant GUUCCGUUGGCAUAAUGGUAACGCGUCUCCCUCCUAAGGAGAAGACUGCGGGUUCGAGUCCCAUACAGAACG [G12A G63A G67A], the yeast fitness was ≤ 0.5.

On to GUUCCGUUGGCAUAAUGGUAACGCGUCUCCCUCCUAAAGAGAAGACUGCGGGUUCGAGUGCCGUACGGAACG [G12A G38A C60G], for which the yeast fitness is ≤ 0.5. The result for GUUCCGUUGGCAUAAUGGUAACGCAUCUCCCUCCUAAGGAGAAGACUGCGGGUUCGAGUCCCGUACAGAACG [G12A G25A G67A] reads 0.625; that for GUUCCGUUGGCAAGAUGGUAACGCGUCUCCCUCCUAACGAGAAGACUGCGGGUUCGAGUCCCGUACGGAACG [G12A U13A A14G G38C], ≤ 0.5.

These data come from the RNAGym collection of RNA variant scans (doi:10.1126/science.aae0568).
